Active and inactive are the calls of the source. The calls are words filed in the database; no cut-off is given here.
Assays:
CCRF-CEM [1] = test: Cytotoxicity against human CCRF-CEM cells assessed as inhibition of cell growth incubated for 72 hrs by MTS assay; format: functional, cell-based
In short: (§1)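 MTS assay on eight human cancer lines and two non-tumour fibroblast lines. IC50 is the concentration that inhibits cell growth by 50 %. SD typically up to 15 % of the mean.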

CEM-DNR = test: Cytotoxicity against human CEM-DNR cells assessed as inhibition of cell growth incubated for 72 hrs by MTS assay; format: functional, cell-based; in short: as §1
HCT-116 = test: Cytotoxicity against human HCT-116 cells assessed as inhibition of cell growth incubated for 72 hrs by MTS assay; format: functional, cell-based; conditions: HCT-116, 72 h; in short: as §1
HCT 116 TP53(-/-) = test: Cytotoxicity against human HCT116-p53-null cells assessed as inhibition of cell growth incubated for 72 hrs by MTS assay; format: functional, cell-based; in short: as §1
K562 = test: Cytotoxicity against human K562 cells assessed as inhibition of cell growth incubated for 72 hrs by MTS assay; format: functional, cell-based; conditions: K562, 72 h; in short: as §1
[2] = Cytotoxicity against human K562-Tax cells assessed as inhibition of cell growth incubated for 72 hrs by MTS assay; format: functional, cell-based; in short: as §1
A549 = test: Cytotoxicity against human A549 cells assessed as inhibition of cell growth incubated for 72 hrs by MTS assay; format: functional, cell-based; conditions: A549, 72 h; in short: as §1
U2OS = test: Cytotoxicity against human U2OS cells assessed as inhibition of cell growth incubated for 72 hrs by MTS assay; format: functional, cell-based; in short: as §1
[3] = Cytotoxicity against human BJ cells assessed as inhibition of cell growth incubated for 72 hrs by MTS assay; format: toxicity, cell-based; in short: as §1
[4] = Cytotoxicity against human MRC5 cells assessed as inhibition of cell growth incubated for 72 hrs by MTS assay; format: toxicity, cell-based; in short: as §1
[5] = Stability in human plasma assessed as compound remaining at 2 uM incubated for 15 mins by RF-MS analysis; format: ADME, cell-free; conditions: read-out: Stability
In short: (§2)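 Human plasma stability, plasma protein binding and liver microsome stability, each run in triplicate. Error deviations below 10 %.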

[6] = Stability in human plasma assessed as compound remaining at 2 uM incubated for 30 mins by RF-MS analysis; format: ADME, cell-free; conditions: read-out: Stability; in short: as §2
[7] = Stability in human plasma assessed as compound remaining at 2 uM incubated for 60 mins by RF-MS analysis; format: ADME, cell-free; conditions: read-out: Stability; in short: as §2
[8] = Stability in human plasma assessed as compound remaining at 2 uM incubated for 120 mins by RF-MS analysis; format: ADME, cell-free; conditions: read-out: Stability; in short: as §2
[9] = Plasma protein binding in human assessed as fraction bound at 10 uM incubated for 4 hrs by rapid equilibrium dialysis based RF-MS analysis; format: ADME, cell-free; conditions: read-out: PPB (converted); in short: as §2
[10] = Metabolic stability in human liver microsomes assessed as parent compound remaining at 2 uM incubated for 15 mins in presence of NADPH by RF-MS analysis; format: ADME, Microsome; conditions: read-out: Stability; in short: as §2
[11] = Metabolic stability in human liver microsomes assessed as parent compound remaining at 2 uM incubated for 30 mins in presence of NADPH by RF-MS analysis; format: ADME, Microsome; conditions: read-out: Stability; in short: as §2
[12] = Metabolic stability in human liver microsomes assessed as parent compound remaining at 2 uM incubated for 60 mins in presence of NADPH by RF-MS analysis; format: ADME, Microsome; conditions: read-out: Stability; in short: as §2
CCRF-CEM [13] = test: Induction of apoptosis in human CCRF-CEM cells assessed as viable cells at 1 times IC50 incubated for 24 hrs by Annexin V-FITC and PI staining based flow cytometric analysis (reference value: 97.4 %); format: functional
In short: (§3)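 Washed in Ca2+-containing binding buffer, then stained 15 min at room temperature in the dark with Annexin V-FITC and propidium iodide (PI at half the kit-recommended level). Read at once by flow cytometry with a 488 nm laser, ≥10,000 cells. Debris excluded; quadrants viable, early apoptotic, late apoptotic/necrotic, necrotic. Three independent experiments.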

CCRF-CEM [14] = test: Induction of apoptosis in human CCRF-CEM cells assessed as early apoptotic cells at 1 times IC50 incubated for 24 hrs by Annexin V-FITC and PI staining based flow cytometric analysis (reference value: 2.1 %); format: functional; in short: as §3
CCRF-CEM [15] = test: Induction of apoptosis in human CCRF-CEM cells assessed as late apoptotic cells at 1 times IC50 incubated for 24 hrs by Annexin V-FITC and PI staining based flow cytometric analysis (reference value: 0.4 %); format: functional; in short: as §3
CCRF-CEM [16] = test: Induction of apoptosis in human CCRF-CEM cells assessed as necrotic cells at 1 times IC50 incubated for 24 hrs by Annexin V-FITC and PI staining based flow cytometric analysis (reference value: 0.4 %); format: functional; in short: as §3
CCRF-CEM [17] = test: Induction of apoptosis in human CCRF-CEM cells assessed as viable cells at 5 times IC50 incubated for 24 hrs by Annexin V-FITC and PI staining based flow cytometric analysis (reference value: 97.4 %); format: functional; in short: as §3
CCRF-CEM [18] = test: Induction of apoptosis in human CCRF-CEM cells assessed as early apoptotic cells at 5 times IC50 incubated for 24 hrs by Annexin V-FITC and PI staining based flow cytometric analysis (reference value: 2.1 %); format: functional; in short: as §3
CCRF-CEM [19] = test: Induction of apoptosis in human CCRF-CEM cells assessed as late apoptotic cells at 5 times IC50 incubated for 24 hrs by Annexin V-FITC and PI staining based flow cytometric analysis (reference value: 0.4 %); format: functional; in short: as §3
CCRF-CEM [20] = test: Induction of apoptosis in human CCRF-CEM cells assessed as necrotic cells at 5 times IC50 incubated for 24 hrs by Annexin V-FITC and PI staining based flow cytometric analysis (reference value: 0.4 %); format: functional; in short: as §3
Mitochondrial membrane = test: Induction of mitochondrial membrane potential depolarization in human CCRF-CEM cells assessed as fold increase in fluorescence intensity incubated for 24 hrs by JC-1 staining based flow cytometry; format: cell membranes
CCRF-CEM [21] = test: Induction of cell cycle arrest in human CCRF-CEM cells assessed as increase in accumulation of G0/G1 phase at 1 times IC50 incubated for 24 hrs by RNase/PI staining based flow cytometry; format: functional
In short: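 Propidium iodide staining and flow cytometry with a 488 nm laser, ≥10,000 intact cells. Phase proportions compared with untreated cells; SEM of three independent experiments.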

CCRF-CEM [22] = test: Inhibition of DNA synthesis in human CCRF-CEM cells at 1 times IC50 incubated for 24 hrs by BrdU incorporation based flow cytometry; format: functional
In short: (§4)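 Fixed in ice-cold 70 % ethanol, DNA denatured in 2 M HCl for 30 min, neutralised with borax. Stained with anti-BrdU plus FITC secondary, then PI/RNase A for 1 h. Flow cytometry; % BrdU-positive cells.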

CCRF-CEM [23] = test: Inhibition of DNA synthesis in human CCRF-CEM cells at 5 times IC50 incubated for 24 hrs by BrdU incorporation based flow cytometry; format: functional; in short: as §4
CCRF-CEM [24] = test: Inhibition of RNA synthesis in human CCRF-CEM cells at 1 times IC50 incubated for 24 hrs by BrU incorporation based flow cytometry; format: functional
In short: (§5)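 Fixed in 1 % paraformaldehyde/0.05 % NP-40 (15 min at room temperature, then 4 °C overnight). Stained with cross-reacting anti-BrdU plus FITC secondary (45 min each), then PI/RNase A. Flow cytometry; % BrU-positive cells.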

CCRF-CEM [25] = test: Inhibition of RNA synthesis in human CCRF-CEM cells at 5 times IC50 incubated for 24 hrs by BrU incorporation based flow cytometry; format: functional; in short: as §5
CCRF-CEM [26] = test: Induction of cell cycle arrest in human CCRF-CEM cells assessed as downregulation of AKT phosphorylation at 1 times IC50 incubated for 24 hrs by Western blotting analysis; format: functional, cell-based
In short: (§6)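 30 µg protein per lane on SDS-PAGE, transferred to nitrocellulose, blocked in 5 % BSA/TBS-Tween. Primary antibodies overnight at 4 °C (Akt, P-Akt Ser473, STAT-3, caspase-3, PARP, cyclin D, cyclin A, Bcl-xL, Bak, Bid, Bim), then HRP secondary and ECL detection. GAPDH as loading control.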

CCRF-CEM [27] = test: Induction of cell cycle arrest in human CCRF-CEM cells assessed as downregulation of AKT phosphorylation at 5 times IC50 incubated for 24 hrs by Western blotting analysis; format: functional, cell-based; in short: as §6
CCRF-CEM [28] = test: Induction of cell cycle arrest in human CCRF-CEM cells assessed as downregulation of total STAT3 expression at 1 to 5 times IC50 incubated for 24 hrs by Western blotting analysis; format: functional, cell-based; in short: as §6
CCRF-CEM [29] = test: Induction of cell cycle arrest in human CCRF-CEM cells assessed as downregulation of Cyclin D expression at 1 to 5 times IC50 incubated for 24 hrs by Western blotting analysis; format: functional, cell-based; in short: as §6
CCRF-CEM [30] = test: Induction of cell cycle arrest in human CCRF-CEM cells assessed as downregulation of Cyclin A expression at 5 times IC50 incubated for 24 hrs by Western blotting analysis; format: functional, cell-based; in short: as §6
CCRF-CEM [31] = test: Induction of apoptosis in human CCRF-CEM cells assessed as downregulation of caspase-3 expression at 5 times IC50 incubated for 24 hrs by Western blotting analysis; format: functional, cell-based; in short: as §6
CCRF-CEM [32] = test: Induction of apoptosis in human CCRF-CEM cells assessed as upregulation of BID expression at 1 to 5 times IC50 incubated for 24 hrs by Western blotting analysis; format: functional, cell-based; in short: as §6
CCRF-CEM [33] = test: Induction of apoptosis in human CCRF-CEM cells assessed as upregulation of BIM expression at 1 to 5 times IC50 incubated for 24 hrs by Western blotting analysis; format: functional, cell-based; in short: as §6

- remaining at 0.25 h, 2 µM [5]: 98%
- remaining at 0.5 h, 2 µM [6]: 95%
- remaining at 1 h, 2 µM [7]: 96%
- remaining at 2 h, 2 µM [8]: 85%
- fraction unbound at 4 h, 10 µM [9]: 0.425
- remaining at 0.25 h, 2 µM [10]: 103%
- remaining at 0.5 h, 2 µM [11]: 104%
- remaining at 1 h, 2 µM [12]: 98%
- Activity (Mitochondrial membrane): Dose-dependent-effect
Structure (SMILES): CC(=O)O[C@H]1CC[C@]2(C)[C@H]3CC[C@@H]4[C@H]5[C@H](c6cc7c(c(-c8ccccc8)c6)C(=O)N(c6nccs6)C7=O)CC[C@]5(C(=O)O)CC[C@@]4(C)[C@]3(C)CC[C@H]2C1(C)C
- IC50 (CCRF-CEM [1]): 2.52 µM
- IC50 (CEM-DNR): 30.5 µM
- IC50 (HCT-116): 13.1 µM
- IC50 (HCT 116 TP53(-/-)): 18.6 µM
- IC50 (K562): 21.4 µM
- IC50 [2]: 24.5 µM
- IC50 (A549): 20.8 µM
- IC50 (U2OS): 16.8 µM
- IC50 at 72 h [3]: 31.7 µM
- IC50 at 72 h [4]: 27.8 µM
- Activity (CCRF-CEM [13]): 92.3%
- Activity (CCRF-CEM [14]): 5.1%
- Activity (CCRF-CEM [15]): 2.6%
- Activity (CCRF-CEM [16]): 0%
- Activity (CCRF-CEM [17]): 90.8%
- Activity (CCRF-CEM [18]): 6%
- Activity (CCRF-CEM [19]): 3.2%
- Activity (CCRF-CEM [20]): 0%
- Activity (CCRF-CEM [21]): Active; Slight Increased Activity Observed
- inhibition (INH) (CCRF-CEM [22]): 37.2%
- inhibition (INH) (CCRF-CEM [23]): 18.5%
- inhibition (INH) (CCRF-CEM [24]): 28%
- inhibition (INH) (CCRF-CEM [25]): 36.1%
- Activity (CCRF-CEM [26]): Active
- Activity (CCRF-CEM [27]): Active
- Activity (CCRF-CEM [28]): Active
- Activity (CCRF-CEM [29]): Active
- Activity (CCRF-CEM [30]): Active
- Activity (CCRF-CEM [31]): Active
- Activity (CCRF-CEM [32]): Active
- Activity (CCRF-CEM [33]): Active

— ChEMBL document CHEMBL6078712, “Triterpenoid phthalimides as selective anti-cancer agents targeting mitochondrial apoptosis” (Eur J Med Chem, 2025)
